Measured values from ChEMBL document CHEMBL1145596 (Bioorg Med Chem Lett, 2008).
Values after ≈ are worked out from the molar mass of the structure shown.

Experiments:
[1] = Lipophilicity, log P of the compound; format: physicochemical; details: octanol/water
Summary of the method: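 LogP computed for the unprotonated molecule with a commercial software package. Not measured experimentally.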

[2] = target: T1, ATP-dependent translocase ABCB1 (Homo sapiens, UniProt P08183); test: Reversal of P-glycoprotein-mediated multidrug resistance in human MDR1 gene transfected mouse L5178Y cells assessed as fluorescence activity ratio at 4 ug/ml by flow cytometry; format: cell-based
T1 sequence (P08183 whole entry): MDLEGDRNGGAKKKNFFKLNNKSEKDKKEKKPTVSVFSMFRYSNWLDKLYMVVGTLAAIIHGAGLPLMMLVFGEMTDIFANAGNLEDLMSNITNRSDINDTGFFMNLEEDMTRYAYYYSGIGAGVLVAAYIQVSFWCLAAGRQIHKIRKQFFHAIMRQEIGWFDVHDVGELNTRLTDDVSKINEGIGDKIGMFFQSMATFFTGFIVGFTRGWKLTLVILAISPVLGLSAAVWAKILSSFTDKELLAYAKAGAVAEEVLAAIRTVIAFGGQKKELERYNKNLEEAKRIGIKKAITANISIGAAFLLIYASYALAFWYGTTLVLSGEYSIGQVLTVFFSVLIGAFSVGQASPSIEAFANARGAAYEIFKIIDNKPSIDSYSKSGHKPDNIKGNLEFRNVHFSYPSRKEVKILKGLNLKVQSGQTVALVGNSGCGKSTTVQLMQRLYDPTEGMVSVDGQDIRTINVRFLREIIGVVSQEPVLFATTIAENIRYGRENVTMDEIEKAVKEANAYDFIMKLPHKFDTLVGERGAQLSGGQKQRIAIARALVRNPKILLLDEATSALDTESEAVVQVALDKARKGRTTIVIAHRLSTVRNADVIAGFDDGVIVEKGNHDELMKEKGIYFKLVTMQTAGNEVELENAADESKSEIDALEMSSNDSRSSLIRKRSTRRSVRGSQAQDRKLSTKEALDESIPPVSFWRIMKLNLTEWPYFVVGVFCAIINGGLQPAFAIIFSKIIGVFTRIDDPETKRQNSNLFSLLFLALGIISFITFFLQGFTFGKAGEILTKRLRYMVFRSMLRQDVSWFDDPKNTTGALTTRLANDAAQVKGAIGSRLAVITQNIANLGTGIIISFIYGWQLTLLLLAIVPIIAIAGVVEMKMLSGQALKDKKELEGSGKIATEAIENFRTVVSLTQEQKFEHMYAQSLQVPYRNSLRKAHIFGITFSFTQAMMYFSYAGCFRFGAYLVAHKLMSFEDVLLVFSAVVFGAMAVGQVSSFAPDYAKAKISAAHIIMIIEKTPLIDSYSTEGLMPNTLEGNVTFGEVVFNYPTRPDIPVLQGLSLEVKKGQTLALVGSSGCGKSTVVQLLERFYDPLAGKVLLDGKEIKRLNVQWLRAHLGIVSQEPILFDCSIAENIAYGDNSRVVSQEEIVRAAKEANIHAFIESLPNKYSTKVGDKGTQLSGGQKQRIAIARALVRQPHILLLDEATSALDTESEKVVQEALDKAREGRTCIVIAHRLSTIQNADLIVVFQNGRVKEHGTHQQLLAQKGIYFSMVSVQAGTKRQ

[3] = target: T1, ATP-dependent translocase ABCB1; test: Reversal of P-glycoprotein-mediated multidrug resistance in human MDR1 gene transfected mouse L5178Y cells assessed as fluorescence activity ratio at 40 ug/ml by flow cytometry; format: cell-based
[4] = target: T1, ATP-dependent translocase ABCB1; test: Reversal of P-glycoprotein-mediated multidrug resistance in human MDR1 gene transfected human Colo 320 cells assessed as fluorescence activity ratio at 4 ug/ml by flow cytometry; format: cell-based
Summary of the method: (§1)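 Colo320/MDR1 cells run as for the L5178 rhodamine 123 assay: compound preincubation 10 min at room temperature, then rhodamine 123 (final 5.2 μM) for 20 min at 37 °C. Monolayers detached with 0.25% trypsin for 2–3 min before flow cytometry. FAR taken as the treated/untreated fluorescence ratio in MDR cells over that in parental cells.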

[5] = target: T1, ATP-dependent translocase ABCB1; test: Reversal of P-glycoprotein-mediated multidrug resistance in human MDR1 gene transfected human Colo 320 cells assessed as fluorescence activity ratio at 0.4 ug/ml by flow cytometry; format: cell-based; summary of the method: as §1
[6] = target: T1, ATP-dependent translocase ABCB1; test: Reversal of P-glycoprotein-mediated multidrug resistance in human MDR1 gene transfected mouse L5178Y cells assessed as fluorescence activity ratio at 0.4 ug/ml by flow cytometry; format: cell-based
Summary of the method: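 L5178 MDR1-transfected cells and parental cells grown in McCoy's 5A with 10% heat-inactivated horse serum, L-glutamine and antibiotics. Compound in DMSO added to cell aliquots for 10 min at room temperature. Rhodamine 123 then added (final 5.2 μM) for 20 min at 37 °C. Cells washed twice, resuspended in PBS pH 7.4, read by flow cytometry. FAR = (treated/untreated MDR) ÷ (treated/untreated parental).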

[7] = Dissociation constant, pKa of the compound; format: physicochemical
L5178Y [8] = test: Cytocidal activity against human MDR1 gene transfected mouse L5178Y cells after 48 hrs by MTT method; format: functional; details: read-out: ID50 (the source's name)
Summary of the method: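 Cells incubated with a range of compound concentrations for 48 h at 37 °C. Viability read by MTT. ID50 derived from the curves. Values are means of duplicate experiments.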

L5178Y [9] = test: Toxicity in human MDR1 gene transfected mouse L5178Y cells at 40 ug/ml; format: cell-based

| SMILES | LogP [1] | Ratio [2] | Ratio [3] | LogP ([1]; read-out: LogP) | pKa [7] | IC50 (L5178Y [8]) | also measured |
| --- | --- | --- | --- | --- | --- | --- | --- |
| O=C1/C(=C/c2ccccc2)CNC/C1=C\c1ccccc1 | 3.38 | 1.58 | 2 | – | – | – | – |
| CC[N+](C)(CC)CCOc1ccc(C(=O)N2C/C(=C\c3ccc([N+](=O)[O-])cc3)C(=O)/C(=C/c3ccc([N+](=O)[O-])cc3)C2)cc1.[I-] | – | 1.03 | 1.22 | 1.3 | – | – | – |
| CC[N+](C)(CC)CCOc1ccc(C(=O)N2C/C(=C\c3ccccc3)C(=O)/C(=C/c3ccccc3)C2)cc1.[I-] | – | 1.37 | 1.05 | 1.37 | – | – | – |
| Cc1ccc(/C=C2\CNC/C(=C\c3ccc(C)cc3)C2=O)cc1 | 4.25 | 3.26 | 4.03 | – | – | – | Ratio [4]: 2.42; Ratio [5]: 1.24; Ratio [6]: 1 |
| CC[N+](C)(CC)CCOc1ccc(C(=O)N2C/C(=C\c3ccc(C)cc3)C(=O)/C(=C/c3ccc(C)cc3)C2)cc1.[I-] | – | 1.93 | 114 | 2.27 | – | – | – |
| O=C1/C(=C/c2ccc(Cl)cc2)CNC/C1=C\c1ccc(Cl)cc1 | 4.71 | 1.25 | 0.91 | – | – | – | – |
| O=C1/C(=C/c2ccc([N+](=O)[O-])cc2)CNC/C1=C\c1ccc([N+](=O)[O-])cc1 | 3.27 | – | – | – | – | – | – |
| CCN(CC)CCOc1ccc(C(=O)N2C/C(=C\c3ccccc3)C(=O)/C(=C/c3ccccc3)C2)cc1.Cl | 5.35 | – | – | – | 10.8 | 3.27 µg/mL | – |
| CCN(CC)CCOc1ccc(C(=O)N2C/C(=C\c3ccc([N+](=O)[O-])cc3)C(=O)/C(=C/c3ccc([N+](=O)[O-])cc3)C2)cc1.Cl | 5.27 | 77.5 | 14.1 | – | 10.8 | – | – |
| CN(C)CCOc1ccc(C(=O)N2C/C(=C\c3ccc([N+](=O)[O-])cc3)C(=O)/C(=C/c3ccc([N+](=O)[O-])cc3)C2)cc1.Cl | – | – | – | 4.52 | 10.7 | – | – |
| CN(C)CCOc1ccc(C(=O)N2C/C(=C\c3ccccc3)C(=O)/C(=C/c3ccccc3)C2)cc1.Cl | 4.6 | 45.5 | 51.6 | – | 10.7 | – | – |
| COc1ccc(CCN(C)CCC[C@](C#N)(c2ccc(OC)c(OC)c2)C(C)C)cc1OC | – | – | – | – | – | 42 µg/mL (≈ 92.4 µM) | – |

Second part, led by results:

| LogP [1] | Ratio [2] | Ratio [3] | LogP ([1]; read-out: LogP) | pKa [7] | SMILES | IC50 (L5178Y [8]) | also measured |
| --- | --- | --- | --- | --- | --- | --- | --- |
| – | 1.21 | 1.85 | 2.73 | – | CC[N+](C)(CC)CCOc1ccc(C(=O)N2C/C(=C\c3ccc(Cl)cc3)C(=O)/C(=C/c3ccc(Cl)cc3)C2)cc1.[I-] | – | – |
| – | – | – | 5.34 | 8.5 | Cc1ccc(/C=C2\CN(C(=O)c3ccc(OCCN4CCOCC4)cc3)C/C(=C\c3ccc(C)cc3)C2=O)cc1.Cl | – | – |
| 6.86 | 157 | 133 | – | 11.1 | Cl.O=C1/C(=C/c2ccc(Cl)cc2)CN(C(=O)c2ccc(OCCN3CCCCC3)cc2)C/C1=C\c1ccc(Cl)cc1 | 4.17 µg/mL | – |
| 5.95 | – | – | – | 10.7 | CN(C)CCOc1ccc(C(=O)N2C/C(=C\c3ccc(Cl)cc3)C(=O)/C(=C/c3ccc(Cl)cc3)C2)cc1.Cl | – | – |
| – | – | – | 4.36 | 8.5 | Cl.O=C1/C(=C/c2ccc([N+](=O)[O-])cc2)CN(C(=O)c2ccc(OCCN3CCOCC3)cc2)C/C1=C\c1ccc([N+](=O)[O-])cc1 | – | – |
| – | – | – | 4.64 | 8.5 | Cl.O=C1/C(=C/c2ccccc2)CN(C(=O)c2ccc(OCCN3CCOCC3)cc2)C/C1=C\c1ccccc1 | – | – |
| 6.25 | 106 | 66.6 | – | 10.8 | CCN(CC)CCOc1ccc(C(=O)N2C/C(=C\c3ccc(C)cc3)C(=O)/C(=C/c3ccc(C)cc3)C2)cc1.Cl | 1.56 µg/mL | – |
| 6.4 | 179 | 146 | – | 11.1 | Cc1ccc(/C=C2\CN(C(=O)c3ccc(OCCN4CCCCC4)cc3)C/C(=C\c3ccc(C)cc3)C2=O)cc1.Cl | 2.83 µg/mL | Ratio [4]: 10.8; Ratio [5]: 2.49; Ratio [6]: 7.35 |
| – | 76 | 6.88 | 5.8 | 8.5 | Cl.O=C1/C(=C/c2ccc(Cl)cc2)CN(C(=O)c2ccc(OCCN3CCOCC3)cc2)C/C1=C\c1ccc(Cl)cc1 | – | – |
| 5.42 | 145 | 51.5 | – | 11.1 | Cl.O=C1/C(=C/c2ccc([N+](=O)[O-])cc2)CN(C(=O)c2ccc(OCCN3CCCCC3)cc2)C/C1=C\c1ccc([N+](=O)[O-])cc1 | 2.15 µg/mL | – |
| 5.51 | – | – | – | 11.1 | Cl.O=C1/C(=C/c2ccccc2)CN(C(=O)c2ccc(OCCN3CCCCC3)cc2)C/C1=C\c1ccccc1 | 3.28 µg/mL | – |
| 6.71 | 118 | 99.7 | – | 10.8 | CCN(CC)CCOc1ccc(C(=O)N2C/C(=C\c3ccc(Cl)cc3)C(=O)/C(=C/c3ccc(Cl)cc3)C2)cc1.Cl | 1.53 µg/mL | – |
| 5.5 | – | – | – | 10.7 | Cc1ccc(/C=C2\CN(C(=O)c3ccc(OCCN(C)C)cc3)C/C(=C\c3ccc(C)cc3)C2=O)cc1.Cl | – | Activity (L5178Y [9]): Toxic |
